This sample holds only a part of the variants without activity.
B1: tRNA (parent)
chain: GUUCCGUUGGCGUAAUGGUAACGCGUCUCCCUCCUAAGGAGAAGACUGCGGGUUCGAGUCCCGUACGGAACG

Variants of: B1
Assay: yeast fitness relative to wild type (ratio to wild type); higher = fitter; tRNA-Arg(CCU), competitive growth, 37 C, YPD
Outline: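 For this measurement, the tRNA-Arg(CCU) gene was varied by chemical synthesis at a 3% per-site mutation rate across 69 sites, and each variant was placed at the native genomic locus in Saccharomyces cerevisiae. The pooled strains went through a 24-hour competition in YPD at 37°C in six parallel replicates, with amplicons from start and end populations read by 100-nucleotide paired-end sequencing. Darwinian fitness relative to wild type followed from the change in each genotype's frequency. Genotypes needed ≥ 100 starting reads, and estimates < 0.5 were set to 0.5.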

For GUUCCGUUGGCGCAAUGGUAACGCGUCUCCCUCCUAAGGAGAAGACUGCGGGUUCAAGUCCCGUACGGAACG, which yeast fitness is on record?
Its yeast fitness is 1.04.

With GUUCCGUUGGCGCAAUGGUAACGCGUCUCCCUCCUAAGGAGAAGACUGCGGGUUCCAGUCCCGUACGGAACG as the variant, how does the yeast fitness read?
Its yeast fitness is 0.549.

For GUUCCGUUGGCGCAAUGGUAACGCGUCUCCCUCCUAAGGAGAAGACUACGGGUUCGAGUCGCGUACGGCACG, which yeast fitness is on record?
Its yeast fitness is 0.594.

Which yeast fitness does the source give for GUUCCGUUGGCGCAAUGGUAACCCGUCUCCCUCCUAAGGAGAAGACUGCGGGUUCGAGUCCCGUACGGAACG here?
Its yeast fitness is 0.511.

With GUUCCGUUGGCGCAAUGGUAACGCAUCUCCCUCCUAAGGAGAAGACUGCGGGUUCGAGUCCCGUACGGUACG as the variant, how does the yeast fitness read?
The yeast fitness was 0.767.

With GUUCCGUUGGCGCAAUGGUAACGCGUCUCCCUCCUAAGGAGAAGACUGCGGAUUCGAGUCCCGUACGGAACG as the variant, how does the yeast fitness read?
Its yeast fitness is 0.735.

Which yeast fitness does the source give for GUUCCGUUGGCGCAAUGAUAACGCGUCUCCCUCCUAAGGAGAAGACUGCGGGUUCGAGUCCCGUAGGGAACG here?
Its yeast fitness is 0.662.

With GUUCCGUUGGCGCAAUGGUAACGCGUCUCCCUCCUAAAGAGAAGACUGCGGGUUCGAGUCCCGUACGGAACG as the variant, how does the yeast fitness read?
The yeast fitness was 0.708.

For GUUCCGUUGGCGCAAUGGUAACGCGUCUCCCUCCUAAGGAGAACACUGCGGGUUCGAGUCCCGUACGGAACG, which yeast fitness is on record?
The yeast fitness was 0.913.

With GUUCCGUUGGCGCAAUGGUAACGCGUCUCCCUCCUAAGGAGAAAACUGCGGGUUCGAGUCCCGUACGGAACG as the variant, how does the yeast fitness read?
Its yeast fitness is 0.827.

Which yeast fitness does the source give for GUUCCGUUGGCGCAAUGGUAACGCGUCUCCCUCCUAAGGAGAAGACUCCAGGUUCGAGUCCCGUACGGAACG here?
The yeast fitness was ≤ 0.5.

For GUUCCGUUGGCGCAAUGGUAACGCGUCUCCCUCCUAACGAGACGACUGCGCGUUCCAGUCCCGUACGGAACG, which yeast fitness is on record?
Its yeast fitness is 0.531.

With GUUCCGUUGGCGCAAUGGUAACGCGUCUCCCUCCUAAGGAGAAGACUGCGGGUUCAAGUCCCGUAUGGAACG as the variant, how does the yeast fitness read?
The yeast fitness was 0.696.

For GUUCCGUUGGCGCAAUGGUAACGCGUCUCCCUCCUAAAGAGAAGACUGCGGGUUCGAGUCCCGUACGGAUCG, which yeast fitness is on record?
The yeast fitness was 0.525.

With GUUCCGUUGGCGCAAUGGUAACGCCUCUCCCUCCUAAGGCGAAGACUGCGGGUUCGAGUCCCGUACGGAACG as the variant, how does the yeast fitness read?
The yeast fitness was 0.667.

With GUUCCGUUGGCGCAAUGGUAACGCGUCUCCCUCCUAAGAAGAAGACUGCGGGUUCGAGUCCCGUACGGAACG as the variant, how does the yeast fitness read?
The yeast fitness was 0.982.

With GUUCCGUUGGCGCAAUGGUAACGCCUCUCGCUCCUAAGGAGAAGACUGCGGGUUCGAGUCCCGUACGGAACG as the variant, how does the yeast fitness read?
Its yeast fitness is 0.611.

For GUUCCGUUGGCGCAAUGGUAACGCGUCUCCCUCCUAAGGAGAAAACUGCGGGUUCGAGUCCCGUACGGUACG, which yeast fitness is on record?
Its yeast fitness is 0.696.

With GUUCCGUUGGCGCAAUGGUAACGCGUCUCCCUCCUAAGGAGAAGACUGCCGGUUCGAGUCCCGUAUGGAACG as the variant, how does the yeast fitness read?
The yeast fitness was ≤ 0.5.

For GUUCCGUUGGCGCAAUGGUAACCCGUCUCCCUCCUAAGGAGAAGACUGCGGGUUCGAGUCCCGUACGGAGCG, which yeast fitness is on record?
The yeast fitness was 0.585.

Which yeast fitness does the source give for GUUCCGUUGGCGCAAUGGUAACGCGUCUCCCUCCUAAGGAGAAGACUGCGCGUCCGAGUCCCGUACGGAACG here?
The yeast fitness was ≤ 0.5.

With GUUCCGUUGGCGCAAUGAUAACGCGUCUCCCUCCUAAGGAGAAGACUGCGGGUUCGAGUCCCGUACGGAACG as the variant, how does the yeast fitness read?
The yeast fitness was 0.843.

Which yeast fitness does the source give for GUUCCGUUGGCGCAAUGGUAACGCGUCUCCCUCCUAAGGAGAAGACUGCGGGUUCGAAUCCCGUACGGACCG here?
The yeast fitness was 0.817.

With GUUCCGUUGGCGCAAUGGUAACGCGUCUCCCUCCUAAGGAGAACACUGCGGGUUCGAAUCCCGUACGGAACG as the variant, how does the yeast fitness read?
The yeast fitness was 0.927.

With GUUCCGUUGGCGCAAUGGUAACGCCUCUCCCUCCUAAGGAGAAGACUGCGGGUUCGAGUCCCGUACGGAACG as the variant, how does the yeast fitness read?
Its yeast fitness is 0.996.

With GUUCCGUUGGCGCAAUGGUAACGCAUCUCCCUCCUAAGGAGAAGACUGCGGGUUCGAGUCCCGUACGGAACG as the variant, how does the yeast fitness read?
Its yeast fitness is 0.902.

For GUUCCGUUGGCGCAAUGGUAACGCGUCUCCCUCCUAAGGAGAAGACUCCGGGUUCGCGUCCCGUACGGAACG, which yeast fitness is on record?
The yeast fitness was ≤ 0.5.

Which yeast fitness does the source give for GUUCCGUUGGCGCAAUGGUAACGCGUCUCCCUCCUAAGGAGAAGACUCCGGGUUCGGGUCCCGUACGGAACG here?
The yeast fitness was ≤ 0.5.

With GUUCCGUUGGCGCAAUGGUAACGCAUCUCCUUCCUAAGGAGAAGACUGCGGGUUCGAGUCCCGUACGGAACG as the variant, how does the yeast fitness read?
Its yeast fitness is 0.749.

For GUUCCGUUGGCGCAAUGGUAACGCGUCUCCCUCCUAAGGAGAAGACUCCGGGUUCGAGUCCCGUACGGAACG, which yeast fitness is on record?
The yeast fitness was 0.906.

With GUUCCGUUGGCGCAAUGGUAACGCGUCUCCCUCCUAAGGAGAAGACUGCAGGUUCGAGUCCCGUACGGAACG as the variant, how does the yeast fitness read?
Its yeast fitness is 0.874.

Which yeast fitness does the source give for GUUCCGUUGGCGCAAUGGUAACCCGUCUCCCUCCUAAGGAGAAGACUGUGGGUUCGAGUCCCGUACGGAACG here?
The yeast fitness was ≤ 0.5.

Which yeast fitness does the source give for GUUCCGUUGGCGCAAUGGUAACGCGUCUCCCUCCUAACGUGAAGACUGAGGGUUCGAGUCCCGUAAGGAACG here?
The yeast fitness was ≤ 0.5.

With GUUCCGUUGGCGCAAUGAUAACGCGUCUCCCUCCUAAGGAAAAGACUGCGGGUUCGAGUCCGGUUCGGAACG as the variant, how does the yeast fitness read?
The yeast fitness was 0.619.

For GUUCCGUUGGCGCAAUGGUAACGCCUCUCCCUCCUAAGGAGAAGACUGCGGGUUCGAGUUCUGUACGGAACG, which yeast fitness is on record?
The yeast fitness was ≤ 0.5.

For GUUCCGUUGGCGCAAUGGUAACGCGUCUCCCUCCUAACGAGACGACUGCGCGUUCCAGUCCCGUACGGGACG, which yeast fitness is on record?
The yeast fitness was ≤ 0.5.

Which yeast fitness does the source give for GUUCCGUUGGCGCAAUGGUAACACGUCUGCCUCCUAAGGAGAAGUCUGCGGGUUCGAGUCCUGUACGGAACG here?
Its yeast fitness is ≤ 0.5.

With GUUCCGUUGGCGCAAUGAUAACGCGUCUCCCUCCUAAGGAGAAGACUGCGGGUUCGAGUCCCGUACGGCACG as the variant, how does the yeast fitness read?
Its yeast fitness is 0.719.
